# Compound activity from PubChem BioAssay.
# Rows were chosen to be rich in hits. Some 3.2% of all compounds tested hit in one or more screens of this group.
# MEKK2wt PB1 HTS = raises or lowers MEK5 binding to wildtype human MEKK2 PB1 domain; binding response (% of control), % at 10 µM; AID 1531; bead flow cytometry, Alexa488-MEK5 binding to MEKK2 WT; actives lie on both sides; actives 1.1% (n = 290,000); in the data active = binding response below about 67% or above about 130%
# MEKK2 mut-MEK5 = signal of MEK5 binding to mutant human MEKK2 PB1 domain | percent response, % at 10 µM | actives 0.35% (n = 290,000) | AID 1530 | bead flow cytometry, Alexa488-MEK5 binding to MEKK2 mutant; in the data active = percent response above about 24%, passing the limit was not always enough
# Apaf1 inhib = human Apaf-1 inhibition | AID 489030 | inhibition, % at 20 µM | actives 0.71% (n = 330,000) | O14727 | reconstituted apoptosome caspase-3 activity, DEVD-Rh110 fluorescence; active = inhibition of at least 40% at 20 µM;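 note: plate controls were DMSO wells for no effect and DEVD-CHO caspase inhibitor wells for full effect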
#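 System: reconstituted apoptosome with Apaf-1, cytochrome c, caspase-9, procaspase-3, dATP; Signal: Rh110 fluorescence intensity; Schedule: 30 min compound preincubation, 50 min activation, room temperature; Reagent: cytochrome c trigger plus (Z-DEVD)2-Rh110 caspase-3 substrate.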
# MEKK3 PB1 HTS = raises or lowers MEK5 binding to the human MEKK3 PB1 domain. bead-based flow cytometry, Alexa488-MEK5 binding to MEKK3; actives lie on both sides; 0 = blocked by unlabeled MEK5, 100 = vehicle. binding response (% of control), % at 10 µM. AID 1529. actives 1.4% (n = 290,000);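 active = binding response more than 3 SD above or below the average of its plate-row segment, actives on both sides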;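 note: Alexa488 bead fluorescence after subtracting the streptavidin-only scavenger bead signal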
# UBC13 inh = human UBC13 polyubiquitination inhibition. P61088. UBC13 polyubiquitin chain formation, TR-FRET. actives 0.47% (n = 330,000). inhibition, % at 20 µM; in the data active = inhibition above about 45%, passing the limit was not always enough
# Target sequence (P61088 whole entry, looked up): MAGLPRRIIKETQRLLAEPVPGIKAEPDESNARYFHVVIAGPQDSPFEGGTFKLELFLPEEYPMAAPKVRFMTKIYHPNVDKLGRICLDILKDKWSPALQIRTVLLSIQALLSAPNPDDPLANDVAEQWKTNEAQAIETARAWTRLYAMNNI
# DSG3 Ab inh = blocks pemphigus antibody binding to human desmoglein-3 | P32926 | actives 0.48% (n = 310,000) | binding (percent of control), % at 10 µM | DSG3-coupled beads, scFv-anti-DSG3-GFP binding, flow cytometry; active compounds read low | AID 588358;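 active = binding more than 3 SD below its plate's average and above zero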;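 note: hits lower antibody fragment binding to DSG3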
# MEKK2wt confirm = raises or lowers MEK5 binding to wildtype human MEKK2, retest | shares compounds with MEKK3 PB1 HTS | bead flow cytometry, Alexa488-MEK5 binding to MEKK2 WT; actives lie on both sides | binding response (% of control), % at 10 µM | actives 2.4% (n = 5,900) | AID 1892; in the data active = binding response below about 16% or above about 210%; inactive = in between
# MEKK2mut-MEK5 = signal of MEK5 binding to mutant human MEKK2, retest; shares compounds with MEKK3 PB1 HTS; bead flow cytometry, Alexa488-MEK5 binding to MEKK2 mutant; percent response, % at 10 µM; actives 2% (n = 5,900); AID 1893; in the data active = percent response mostly above about 71%, no sharp cut-off; inactive = mostly below about 38%;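 note: higher means compound restores mutant binding toward wildtype level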
# MEKK3-MEK5 inh = confirmation of inhibitors of MEK5 binding to human MEKK3 | shares compounds with MEKK3 PB1 HTS | bead flow cytometry, Alexa488-MEK5 binding to MEKK3; active compounds read low | binding response (% of control), % at 10 µM | actives 1.8% (n = 5,900) | AID 1894;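 active = binding response below 72% of control, or above a set upper limit, though filed actives all read lower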;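 note: 100% = DMSO only wells and 0% = binding blocked by excess unlabeled MEK5; lower values mean stronger disruption of MEK5 binding to MEKK3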
# * = called active by the depositor; . = no result given; [ ] = dose if it differs, or a comment.
SMILES,MEKK2wt PB1 HTS,MEKK2 mut-MEK5,Apaf1 inhib,MEKK3 PB1 HTS,UBC13 inh,DSG3 Ab inh,MEKK2wt confirm,MEKK2mut-MEK5,MEKK3-MEK5 inh
CC(=O)Oc1ccc(C(=O)NC(C)CCc2ccccc2)cc1 (stereo unspecified),106.0,4.0,-39.2,106.0,0.3,114.6,.,.,.
O=C(Nc1ccc(OC(F)F)cc1)Nc1cccc(C(F)(F)F)c1,209.0*,17.0,1.4,113.0,4.9,98.4,115.0,-1.0,93.0
Cc1ccc(S(=O)(=O)N(CC(=O)N2CCc3ccccc3C2)c2ccc(Cl)c(Cl)c2)cc1,111.0,1.0,28.9,146.0*,-5.1,110.5,99.0,6.0,106.0
Cc1ccc2[nH]c(=O)c(CN(Cc3cccnc3)Cc3nnnn3CC3CCCO3)cc2c1 (stereo unspecified),121.0,32.0,-21.0,135.0*,3.9,91.1,106.0,4.0,106.0
c1ccc2nc3ccccc3nc2c1,68.0,1.0,2.6,46.0*[inhibitor],-12.3,100.2,103.0,7.0,105.0
O=S(=O)(NCc1ccco1)c1cccc(S(=O)(=O)N2CCOCC2)c1,2.0*[inhibitor],-31.0,-0.8,2.0*[inhibitor],1.7,107.6,97.0,-3.0,97.0
CC(=O)c1c(C)[nH]c(C(=O)COC(=O)CCSc2ccccc2)c1C,113.0,1.0,2.1,155.0*,2.4,97.0,94.0,-6.0,102.0
N=c1c2c(ncn1CCN1CCOCC1)Oc1ccc3ccccc3c1C2c1ccccc1 (stereo unspecified),141.0*,15.0,17.5,106.0,17.7,99.8,124.0,4.0,101.0
O=S(=O)(/C=C/c1ccccc1)N1CCN(c2ccccc2)CC1,105.0,6.0,2.8,105.0,-4.8,111.5,.,.,.
CCOCCCNC(c1ccccc1)c1ccncc1 (stereo unspecified),103.0,4.0,1.4,103.0,0.7,113.8,.,.,.
C#CCOCCOCCOCCNc1nc(N2CCN(C(=O)C(CCC(=O)O)n3cc(C(N)CC(C)C)nn3)CC2)nc(N2CCN(C(=O)C(Cc3cc4ccccc4[nH]3)n3cc(C(N)Cc4ccc(O)cc4)nn3)CC2)n1 (stereo unspecified),131.0,19.0,6.6,105.0,10.2,104.2,.,.,.
O=C(NCc1cccnc1)C1C2C=CC(C2)C1C(=O)Nc1cccc(C(F)(F)F)c1 (stereo unspecified),.,.,.,.,.,95.9,.,.,.
CC(C)c1ccccc1NC(=O)CSc1n[nH]c(=O)n1C1CC1,.,.,4.4,.,-8.7,.,.,.,.
COCC(=O)OCC(=O)Nc1ccc(Cl)cc1[N+](=O)[O-],44.0*[inhibitor],-19.0,3.0,32.0*[inhibitor],-8.8,98.2,99.0,-2.0,101.0
CCc1nc(N2CCN(C(=O)CCCl)CC2)c2c3c(sc2n1)CCCC3,.,.,.,.,.,97.2,.,.,.
Cc1cc(=O)oc2cc(OCC(=O)NC3(C#N)CCCCC3)c(Cl)cc12,.,.,-1.1,.,-1.2,106.5,.,.,.
CC(=O)Oc1ccc2ccc3ccc(C(C)=O)cc3c2c1,.,.,.,.,.,123.9,.,.,.
O=C(NCc1ccc2c(c1)OCO2)C(C(=O)c1ccccc1)n1cc(Cl)ccc1=O (stereo unspecified),106.0,1.0,3.8,132.0*,0.6,95.0,101.0,-3.0,102.0
Cc1sc2ncnc(N3CCC(C(=O)Nc4ccc(OC(F)F)c(Cl)c4)CC3)c2c1C,.,.,14.8,.,5.2,.,.,.,.
Cc1ccc2[nH]c(=O)c(CN(Cc3cccnc3)Cc3nnnn3CCN3CCOCC3)cc2c1,2.0*[inhibitor],-41.0,2.2,2.0*[inhibitor],-10.3,96.7,101.0,1.0,101.0
N#CC(C#N)=C1C=CC=CN1/C(=C\c1ccco1)C(=O)c1ccc(Br)cc1,106.0,1.0,.,137.0*,.,99.2,100.0,-2.0,102.0
COc1ccc(CN2CCN(C(=O)C3CCN(C(=O)Nc4ccccc4)CC3)CC2)cc1OC,.,.,-2.4,.,-3.9,90.1,.,.,.
C[N+]1(CC(=O)NNc2c3ccccc3nc3ccccc23)CCOCC1,98.0,-3.0,5.8,101.0,-317.5,.,.,.,.
CCOC(=O)C1=C(C)NC2=C(C(=O)CC(c3cccs3)C2)C1c1cccs1 (stereo unspecified),79.0,3.0,15.1,72.0*[inhibitor],3.0,97.8,96.0,0.0,101.0
CN(C(=O)c1cccc(NC(=O)Cc2cccc(NC(=O)C3CCCN(C(=O)C4CCC4)C3)c2)c1)C1CCC1 (stereo unspecified),.,.,.,.,.,103.8,.,.,.
SMILES,MEKK2wt PB1 HTS,MEKK2 mut-MEK5,Apaf1 inhib,MEKK3 PB1 HTS,UBC13 inh,DSG3 Ab inh,MEKK2wt confirm,MEKK2mut-MEK5,MEKK3-MEK5 inh
CCCCC1=CC2=C(c3ccco3)C(=O)C(C)(OC(=O)c3ccc(OC)cc3)C(=O)C2=CN1C1CCCC1 (stereo unspecified),92.0,-1.0,22.6,96.0,16.7,.,.,.,.
C=CC(=O)Nc1cccc(Nc2nc(N[C@H]3CC[C@H](N(C)C)CC3)nc3c2ncn3C(C)C)c1,.,.,.,.,.,106.0,.,.,.
Cc1ccc2[nH]c3c(=O)n(N)c(C)nc3c2c1,92.0,0.0,-2.8,101.0,1.5,98.2,.,.,.
Cc1ccc(-c2nnn(CC(=O)NC3CCN(Cc4ccccc4)CC3)n2)cc1,111.0,1.0,9.8,71.0*[inhibitor],29.0,.,110.0,0.0,105.0
CCOC(=O)/C=c1/s/c(=C/c2ccccc2OC)c(=O)n1CC(=O)N1CCOCC1,.,.,.,.,.,121.0,.,.,.
Cc1nc(SCC(=O)Nc2ccccc2Cl)c2c(C)c(C)sc2n1,.,.,-2.4,.,13.1,109.5,.,.,.
O=[N+]([O-])c1ccc(COc2ccc(CN3CCCC3)cc2)cc1,.,.,.,.,.,104.2,.,.,.
O=C(COC(=O)c1cc(S(=O)(=O)N2CCOCC2)ccc1F)Nc1ccccc1C(F)(F)F,.,.,.,.,.,100.0,.,.,.
O=C1NN=C2CCCCCCCCCCC12 (stereo unspecified),.,.,.,.,.,105.8,.,.,.
C#CCOCCOCCOCCNc1nc(N2CCN(C(=O)[C@H]([C@@H](C)CC)n3cc([C@@H](N)CO)nn3)CC2)nc(N2CCN(C(=O)[C@H](Cc3ccc(O)cc3)n3cc([C@@H](N)C(C)CC)nn3)CC2)n1 (stereo partly specified),111.0,11.0,-2.1,106.0,5.4,111.2,.,.,.
C/C(=N\NC(=O)c1ccc(-c2ccccc2)cc1)C1C(=O)c2ccccc2C1=O,47.0*[inhibitor],-16.0,11.0,47.0*[inhibitor],-45.5,95.9,97.0,0.0,103.0
Cc1cc([N+](=O)[O-])cc2c1NC(=O)C2(O)N1CCCCCC1 (stereo unspecified),118.0,2.0,1.4,163.0*,-10.5,99.2,111.0,4.0,106.0
COc1ccc(-n2cc(CN3CCCC3)c(-c3cccc(F)c3)n2)cc1,112.0,8.0,-8.9,93.0,22.7,130.7,.,.,.
